Experimental data from ChEMBL document CHEMBL1268809, “Optimisation of 2-cyano-pyrimidine inhibitors of cathepsin K: improving selectivity over hERG” (Bioorg Med Chem Lett, 2010).
≈ marks a conversion by molar mass, not a printed value.

Key:
[1] = target: Voltage-gated inwardly rectifying potassium channel KCNH2 (Homo sapiens, UniProt Q12809); assay: Displacement of [3H] dofetilide from human ERG channel expressed in HEK293 cells; type: cell-based
[2] = Solubility in pH 7.4 PBS solution; type: physicochemical
Cathepsin K = target: T1, Cathepsin K (Homo sapiens, UniProt P43235); assay: Inhibition of human recombinant cathepsin K using Z-Phe-Arg-MCA substrate by fluorimetric assay
T1 sequence (P43235 whole entry): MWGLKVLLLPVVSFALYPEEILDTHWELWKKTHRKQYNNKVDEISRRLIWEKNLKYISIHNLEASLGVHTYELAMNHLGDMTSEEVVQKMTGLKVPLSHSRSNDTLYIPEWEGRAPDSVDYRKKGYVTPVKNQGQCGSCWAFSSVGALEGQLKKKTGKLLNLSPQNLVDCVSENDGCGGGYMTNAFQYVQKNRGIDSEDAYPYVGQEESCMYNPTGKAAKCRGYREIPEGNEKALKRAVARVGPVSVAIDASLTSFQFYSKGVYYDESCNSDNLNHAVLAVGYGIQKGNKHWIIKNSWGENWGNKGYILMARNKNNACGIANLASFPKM

[3] = Half life in plasma; type: ADME, cell-free
Osteoclast = assay: Inhibition of bone resorption in rabbit osteoclasts; type: functional, cell-based; conditions: Oryctolagus cuniculus
[4] = Oral bioavailability in Wistar rat at 10 mg/kg; type: ADME, organism-based; conditions: in vivo
Procedure, shortened: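 Wistar rats were dosed iv at 2 mg/kg and po at 10 mg/kg. Oral bioavailability (F, %) was derived from the two routes.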

Cytochrome P450 2C9 = Cytochrome P450 2C9 (Homo sapiens, UniProt P11712); assay: Inhibition of CYP2C9; type: ADME
Chain of Cytochrome P450 2C9 (P11712 whole entry): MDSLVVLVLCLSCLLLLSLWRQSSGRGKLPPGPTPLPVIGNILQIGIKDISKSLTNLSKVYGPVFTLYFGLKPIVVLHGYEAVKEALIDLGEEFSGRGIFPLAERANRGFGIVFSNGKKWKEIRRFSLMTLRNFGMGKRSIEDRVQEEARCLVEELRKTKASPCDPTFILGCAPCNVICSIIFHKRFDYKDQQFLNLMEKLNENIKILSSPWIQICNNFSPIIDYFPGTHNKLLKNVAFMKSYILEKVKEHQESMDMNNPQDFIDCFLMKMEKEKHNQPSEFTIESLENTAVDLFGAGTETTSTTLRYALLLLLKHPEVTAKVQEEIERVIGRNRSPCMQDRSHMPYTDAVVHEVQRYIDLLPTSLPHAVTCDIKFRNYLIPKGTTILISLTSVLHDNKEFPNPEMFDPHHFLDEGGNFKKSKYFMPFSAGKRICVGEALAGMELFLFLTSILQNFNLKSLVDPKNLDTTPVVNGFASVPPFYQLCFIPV

Cytochrome P450 3A4 = Cytochrome P450 3A4 (Homo sapiens, UniProt P08684); assay: Inhibition of CYP3A4; type: ADME
Chain of Cytochrome P450 3A4 (P08684 whole entry): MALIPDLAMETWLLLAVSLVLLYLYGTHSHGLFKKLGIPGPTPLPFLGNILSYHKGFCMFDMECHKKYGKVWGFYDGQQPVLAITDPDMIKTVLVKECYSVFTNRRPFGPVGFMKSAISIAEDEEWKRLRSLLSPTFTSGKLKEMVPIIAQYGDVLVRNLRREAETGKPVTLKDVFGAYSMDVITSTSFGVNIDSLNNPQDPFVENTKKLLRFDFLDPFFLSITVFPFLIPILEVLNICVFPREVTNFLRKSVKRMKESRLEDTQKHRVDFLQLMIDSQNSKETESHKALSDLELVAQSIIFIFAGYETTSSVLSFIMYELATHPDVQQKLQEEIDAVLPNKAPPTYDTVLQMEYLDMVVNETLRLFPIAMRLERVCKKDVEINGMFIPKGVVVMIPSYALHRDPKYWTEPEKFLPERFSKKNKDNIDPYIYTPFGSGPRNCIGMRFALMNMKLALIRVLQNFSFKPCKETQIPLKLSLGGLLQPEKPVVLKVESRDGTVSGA

Cytochrome P450 2C19 = Cytochrome P450 2C19 (Homo sapiens, UniProt P33261); assay: Inhibition of CYP2C19; type: ADME
Chain of Cytochrome P450 2C19 (P33261 whole entry): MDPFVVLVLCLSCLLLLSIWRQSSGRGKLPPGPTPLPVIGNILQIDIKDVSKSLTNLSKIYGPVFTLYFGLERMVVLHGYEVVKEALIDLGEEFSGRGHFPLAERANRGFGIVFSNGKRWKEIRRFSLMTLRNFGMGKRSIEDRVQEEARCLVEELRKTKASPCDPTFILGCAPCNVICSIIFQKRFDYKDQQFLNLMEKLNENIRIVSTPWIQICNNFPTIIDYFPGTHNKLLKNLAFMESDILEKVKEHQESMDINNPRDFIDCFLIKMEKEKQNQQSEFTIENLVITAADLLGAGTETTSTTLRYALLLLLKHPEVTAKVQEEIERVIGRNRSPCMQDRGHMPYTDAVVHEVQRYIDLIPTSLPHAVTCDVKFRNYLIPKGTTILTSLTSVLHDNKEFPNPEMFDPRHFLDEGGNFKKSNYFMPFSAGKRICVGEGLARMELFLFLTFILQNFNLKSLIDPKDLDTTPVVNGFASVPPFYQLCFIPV

Cathepsin S = Cathepsin S (Homo sapiens, UniProt P25774); assay: Inhibition of human recombinant cathepsin S
Chain of Cathepsin S (P25774 whole entry): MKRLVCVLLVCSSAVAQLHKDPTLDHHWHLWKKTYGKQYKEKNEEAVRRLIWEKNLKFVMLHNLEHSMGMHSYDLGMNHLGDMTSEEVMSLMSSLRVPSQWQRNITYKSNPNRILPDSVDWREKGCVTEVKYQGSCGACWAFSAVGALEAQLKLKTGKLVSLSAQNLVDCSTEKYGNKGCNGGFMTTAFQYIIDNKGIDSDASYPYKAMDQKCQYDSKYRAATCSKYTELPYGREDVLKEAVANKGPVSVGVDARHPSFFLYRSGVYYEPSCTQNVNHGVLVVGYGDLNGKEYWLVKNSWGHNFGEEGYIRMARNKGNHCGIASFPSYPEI

[5] = Oral bioavailability in Beagle dog at 1.96 mg/kg; conditions: in vivo
Procathepsin L = Procathepsin L (Homo sapiens, UniProt P07711); assay: Inhibition of human recombinant cathepsin L
Chain of Procathepsin L (P07711 whole entry): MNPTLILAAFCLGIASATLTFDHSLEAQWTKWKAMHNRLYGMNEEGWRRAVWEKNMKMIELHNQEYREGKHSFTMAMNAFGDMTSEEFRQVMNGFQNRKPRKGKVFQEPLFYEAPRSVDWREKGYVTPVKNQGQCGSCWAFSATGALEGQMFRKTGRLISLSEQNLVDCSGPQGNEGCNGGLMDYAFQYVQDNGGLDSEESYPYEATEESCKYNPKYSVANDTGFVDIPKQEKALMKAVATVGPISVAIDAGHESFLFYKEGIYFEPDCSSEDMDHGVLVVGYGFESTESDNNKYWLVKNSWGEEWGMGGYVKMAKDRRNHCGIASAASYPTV

Cytochrome P450 1A2 = target: T2, Cytochrome P450 1A2 (Homo sapiens, UniProt P05177); assay: Inhibition of CYP1A2; type: ADME
T2 sequence (P05177 whole entry): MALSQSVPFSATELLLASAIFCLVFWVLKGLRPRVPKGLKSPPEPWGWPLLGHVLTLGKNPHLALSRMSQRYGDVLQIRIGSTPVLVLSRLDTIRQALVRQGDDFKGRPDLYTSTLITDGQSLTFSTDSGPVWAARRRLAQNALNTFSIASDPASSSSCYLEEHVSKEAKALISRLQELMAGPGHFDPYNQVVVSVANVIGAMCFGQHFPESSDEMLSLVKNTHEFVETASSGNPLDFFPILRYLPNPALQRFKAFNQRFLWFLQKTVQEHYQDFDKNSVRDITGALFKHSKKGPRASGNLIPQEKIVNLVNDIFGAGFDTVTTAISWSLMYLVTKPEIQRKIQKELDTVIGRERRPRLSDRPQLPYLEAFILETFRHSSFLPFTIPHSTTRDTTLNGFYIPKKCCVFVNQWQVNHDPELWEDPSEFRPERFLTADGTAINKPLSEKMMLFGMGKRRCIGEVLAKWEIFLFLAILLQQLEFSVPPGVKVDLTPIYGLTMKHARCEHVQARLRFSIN

[6] = Oral bioavailability in cynomolgus monkey at 4.63 mg/kg; conditions: in vivo
Cathepsin B = Cathepsin B (Homo sapiens, UniProt P07858); assay: Inhibition of human recombinant cathepsin B

Chain of Voltage-gated inwardly rectifying potassium channel KCNH2 (Q12809 whole entry): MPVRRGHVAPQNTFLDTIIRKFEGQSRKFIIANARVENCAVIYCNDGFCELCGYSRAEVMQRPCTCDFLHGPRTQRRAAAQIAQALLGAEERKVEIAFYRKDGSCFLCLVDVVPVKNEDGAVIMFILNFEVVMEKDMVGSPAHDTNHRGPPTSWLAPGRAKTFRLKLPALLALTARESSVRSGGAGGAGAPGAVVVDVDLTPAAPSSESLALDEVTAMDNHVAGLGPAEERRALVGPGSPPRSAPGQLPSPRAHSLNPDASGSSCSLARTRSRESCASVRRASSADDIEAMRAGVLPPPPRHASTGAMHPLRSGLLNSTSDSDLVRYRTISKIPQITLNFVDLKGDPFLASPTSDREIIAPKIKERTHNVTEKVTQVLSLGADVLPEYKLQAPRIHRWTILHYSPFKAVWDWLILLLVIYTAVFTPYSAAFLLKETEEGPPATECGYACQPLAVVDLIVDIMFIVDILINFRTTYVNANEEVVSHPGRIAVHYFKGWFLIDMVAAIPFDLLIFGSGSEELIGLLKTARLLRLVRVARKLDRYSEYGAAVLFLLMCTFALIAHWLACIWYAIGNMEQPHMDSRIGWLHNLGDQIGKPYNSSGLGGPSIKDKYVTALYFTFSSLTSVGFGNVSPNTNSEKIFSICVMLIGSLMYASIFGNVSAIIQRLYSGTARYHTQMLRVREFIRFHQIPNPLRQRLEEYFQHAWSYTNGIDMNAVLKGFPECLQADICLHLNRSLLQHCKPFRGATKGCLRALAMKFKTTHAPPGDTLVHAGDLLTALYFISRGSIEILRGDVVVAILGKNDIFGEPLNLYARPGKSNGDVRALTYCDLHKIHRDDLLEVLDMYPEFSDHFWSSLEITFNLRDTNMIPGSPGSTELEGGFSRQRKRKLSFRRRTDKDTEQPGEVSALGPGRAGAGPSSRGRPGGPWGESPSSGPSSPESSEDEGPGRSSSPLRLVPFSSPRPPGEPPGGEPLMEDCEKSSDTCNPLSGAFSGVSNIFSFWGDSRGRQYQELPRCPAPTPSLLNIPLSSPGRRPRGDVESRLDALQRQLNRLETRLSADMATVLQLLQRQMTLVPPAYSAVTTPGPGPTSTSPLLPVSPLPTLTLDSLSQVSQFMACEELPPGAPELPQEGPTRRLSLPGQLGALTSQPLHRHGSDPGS

Row | IC50 (Cathepsin K) | SMILES | Ki [1] | also measured
1 | – | N#Cc1nc(CCCN2CCCCC2)cc(-c2cccc(C(F)(F)F)c2)n1 | 160 nM | solubility [2]: 60 µg/mL (≈ 160 µM)
2 | 3 nM | N#Cc1nc(CCCNc2ccccn2)cc(-c2cccc(C(F)(F)F)c2)n1 | – | –
3 | 30 nM | N#Cc1nc(CCCNCC(F)(F)F)cc(-c2cccc(C(F)(F)F)c2)n1 | 500 nM | –
4 | 389 nM | CCC(CC)NC(=O)CCc1cc(-c2cccc(C(F)(F)F)c2)nc(C#N)n1 | – | –
5 | – | N#Cc1nc(CCCNC2(C(N)=O)CCC2)cc(-c2cccc(C(F)(F)F)c2)n1 | 2510 nM | –
6 | 13 nM | N#Cc1nc(CCCN2CCOC[C@H]2C(N)=O)cc(-c2cccc(C(F)(F)F)c2)n1 | > 10000 nM | half-life [3]: > 2.5 h
7 | 6 nM | CNCCCc1cc(-c2cccc(C(F)(F)F)c2)nc(C#N)n1 | – | –
8 | 11 nM | N#Cc1nc(CCCNCc2nnn[nH]2)cc(-c2cccc(C(F)(F)F)c2)n1 | > 10000 nM | IC50 (Osteoclast): 1640 nM
9 | 10 nM | CN1CCN(CCCc2cc(-c3cccc(C(F)(F)F)c3)nc(C#N)n2)CC1 | – | –
10 | – | CCCc1cc(-c2cc(C(=O)N(CCN(C)C)Cc3ccccc3)cc(C(F)(F)F)c2)nc(C#N)n1 | 120 nM | –
11 | 427 nM | CCCc1cc(-c2cc(C(F)(F)F)ccc2C(=O)N(C)C)nc(C#N)n1 | – | –
12 | 9 nM | N#Cc1nc(CCCN2CCOCC2)cc(-c2cccc(C(F)(F)F)c2)n1 | 320 nM | –
13 | – | CCCc1cc(-c2cc(C(=O)N(C)C)cc(C(F)(F)F)c2)nc(C#N)n1 | > 10000 nM | –
14 | – | N#Cc1nc(CCCNCC(N)=O)cc(-c2cccc(C(F)(F)F)c2)n1 | 3980 nM | –
15 | 9 nM | CCCc1cc(-c2cc(C(=O)N(C)Cc3ccccc3)cc(C(F)(F)F)c2)nc(C#N)n1 | – | –
16 | 166 nM | N#Cc1nc(CCC(=O)O)cc(-c2cccc(C(F)(F)F)c2)n1 | > 10000 nM | –
17 | – | CCCc1cc(-c2cc(C(=O)N(C)CCN(C)C)cc(C(F)(F)F)c2)nc(C#N)n1 | 710 nM | –
18 | 5 nM | N#Cc1nc(CCCNC2(C(N)=O)CCOCC2)cc(-c2cccc(C(F)(F)F)c2)n1 | > 10000 nM | half-life [3]: > 2.5 h
19 | – | CC(C)(NCCCc1cc(-c2cccc(C(F)(F)F)c2)nc(C#N)n1)C(N)=O | – | bioavailability [4]: 29%; IC50 (Cytochrome P450 2C9): > 35000 nM; IC50 (Cytochrome P450 3A4): > 35000 nM; IC50 (Cytochrome P450 2C19): > 35000 nM; IC50 (Cathepsin S): 16 nM; bioavailability [5]: 29%; solubility [2]: 393 µg/mL (≈ 1000 µM); IC50 (Procathepsin L): > 10000 nM; IC50 (Cytochrome P450 1A2): > 35000 nM; bioavailability [6]: 57%; IC50 (Cathepsin B): 2510 nM
20 | – | N#Cc1nc(CCCN2CCC(O)CC2)cc(-c2cccc(C(F)(F)F)c2)n1 | 1120 nM | –
21 | 10 nM | COCCNCCCc1cc(-c2cccc(C(F)(F)F)c2)nc(C#N)n1 | 560 nM | –
22 | – | N#Cc1nc(CCCNC2(C(N)=O)CC2)cc(-c2cccc(C(F)(F)F)c2)n1 | 1580 nM | –
23 | – | N#Cc1nc(CCCNCC(=O)O)cc(-c2cccc(C(F)(F)F)c2)n1 | > 10000 nM | –
